Experimental data taken from publication PMC3172397 (Journal of colloid and interface science, 2011).

Tests used:
Assay in all cases: intrinsic Trp fluorescence titration, Scatchard analysis
Format in all cases: binding
ovalbumin (OVA) = biological target: T1, ovalbumin (OVA) (Gallus gallus, UniProt P01012)
T1 sequence (P01012 2-386): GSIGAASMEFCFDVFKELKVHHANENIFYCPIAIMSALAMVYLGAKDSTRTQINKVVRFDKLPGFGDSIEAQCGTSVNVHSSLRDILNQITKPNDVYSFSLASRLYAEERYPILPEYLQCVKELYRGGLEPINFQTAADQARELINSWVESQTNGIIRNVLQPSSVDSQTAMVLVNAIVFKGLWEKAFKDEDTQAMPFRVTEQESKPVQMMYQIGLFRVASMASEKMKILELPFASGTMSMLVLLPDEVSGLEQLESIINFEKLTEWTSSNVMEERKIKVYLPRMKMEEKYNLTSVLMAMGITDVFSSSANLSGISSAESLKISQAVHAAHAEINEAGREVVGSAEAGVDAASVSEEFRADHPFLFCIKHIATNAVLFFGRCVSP
Procedure, shortened: (§1)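 Trp fluorescence read with 295 nm excitation and 335–360 nm emission. Fraction bound was taken from intensity relative to unbound and saturated protein. K was taken from the slope of linear Scatchard (ν/c vs ν) segments.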

[1] = biological target: α-chymotrypsinogen A (aCHY) (Bos taurus, UniProt P00766)
Procedure, shortened: as §1

[2] = biological target: Bovine Serum albumin (BSA) (Bos taurus, UniProt P02769)
Chain of Bovine Serum albumin (BSA) (P02769 25-607): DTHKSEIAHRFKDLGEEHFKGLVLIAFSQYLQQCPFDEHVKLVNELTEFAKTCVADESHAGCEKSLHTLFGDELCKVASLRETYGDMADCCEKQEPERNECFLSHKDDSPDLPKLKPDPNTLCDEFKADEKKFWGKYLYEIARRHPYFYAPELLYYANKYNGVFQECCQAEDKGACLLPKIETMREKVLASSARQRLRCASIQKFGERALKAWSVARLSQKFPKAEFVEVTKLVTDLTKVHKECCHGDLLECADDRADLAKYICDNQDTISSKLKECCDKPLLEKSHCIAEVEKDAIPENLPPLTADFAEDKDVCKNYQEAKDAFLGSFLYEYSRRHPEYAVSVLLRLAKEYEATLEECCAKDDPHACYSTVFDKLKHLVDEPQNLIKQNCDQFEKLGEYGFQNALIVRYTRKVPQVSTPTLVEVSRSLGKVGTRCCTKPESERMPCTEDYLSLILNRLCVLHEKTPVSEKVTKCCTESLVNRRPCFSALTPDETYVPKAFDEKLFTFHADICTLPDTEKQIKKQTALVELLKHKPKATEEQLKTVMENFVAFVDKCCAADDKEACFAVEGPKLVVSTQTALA
Procedure, shortened: as §1

Row | Structure (SMILES) | Kd (ovalbumin (OVA)) | Kd [1] | Kd [2]
1 | CCCCCCCCCCCCOS(=O)(=O)O [SDS] | 11.7 µM | 455 µM | 22.2 µM
2 | C=CCCCCCCCCCOS(=O)(=O)O [SUS] |  | 498 µM | 
